Measurements published in ChEMBL document CHEMBL4513216, “Probing the Open Global Health Chemical Diversity Library for Multistage-Active Starting Points for Next-Generation Antimalarials” (ACS Infect Dis, 2020).

Test: Toxicity liver stage against HepG2, at 10uM
Type: cell-based
Design: test concentration 10 uM, cell line HepG2-A16-CD81EGFP
Conditions: human, HepG2-A16-CD81EGFP cells; read-out: INHIBITION
In short: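 Uninfected HepG2-A16-CD81EGFP cells, 3 × 10^3 per well, 1536-well, plated on prespotted compound at 10 μM final, parasite-free screening media added to match infected plates; puromycin 10 μM positive, DMSO 0.5% negative; run in parallel with 48 h PbLuc assay at 37 °C, 5% CO2; viability by CellTiter-Glo luminescence, normalized to controls.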

Row | SMILES | cytotoxicity at 10 µM [%]
1 | CCN1CC2(CC1=O)CN(C(=O)c1ccco1)CCN(C(=O)C(C)C)C2 (stereo not given) | -9.16
2 | O=C(CCn1cc(Cl)cn1)N1CCC2(CC1)OCCCC2O (stereo not given) | -135
3 | Cc1nc(CN2CCCC2Cn2ccnc2C(C)C)nc2ccccc12 (stereo not given) | -56.8
4 | COC(=O)C1CCN(C(=O)c2ccc(NS(C)(=O)=O)c(C)c2)CC1 | -1.04
5 | COc1c(Br)c(CC2CC(CO)=NO2)c(OC)c2c1OCO2 (stereo not given) | 6.36
6 | CCc1noc(CNc2ccc(CC(=O)N3CCSCC3)cc2)n1 | 3.73
7 | Cn1cnc2cc(CCC(=O)Nc3n[nH]c(C4CCCO4)n3)ccc21 (stereo not given) | -0.863
8 | O=C(CCN1CCCCC1)Nc1c2c(cc3c1CCC3)CCC2 | 4.29
9 | Clc1ccc2cccnc2c1CNC1CCc2ncnn2C1 (stereo not given) | -6.53
10 | c1cnn(CCCO[C@@H]2CN(C3CCOCC3)[C@@H]3CCCO[C@@H]32)c1 | 4.56
11 | Cc1cnccc1CN1C[C@@H](O)[C@H](Oc2ccccc2)C1 | 1.85
12 | Cc1cn(Cc2nc(CC(C)C)nn2-c2ccccn2)c(=O)[nH]c1=O | -8.66
13 | COC(=O)CCCN(C)C(=O)c1cc(F)cc2[nH]cnc12 | -2.23
14 | Cn1cccc1C(O)CNS(=O)(=O)Cc1ccccc1 (stereo not given) | -37.1
15 | CS(=O)(=O)c1ccccc1C(=O)NCC1Cc2ccccc2O1 (stereo not given) | -9.6
16 | Cc1cc(N2CCCC(N(C)C)C2)n2nc(C)cc2n1 (stereo not given) | -53.5
17 | CCN(CC)C(=O)CSc1nc2cc(C)nc-2c(O)n1CC | 6.58
18 | CN(CC1=CCCN(CCc2ccccn2)C1)C(=O)c1ccco1 | 1.7
19 | Cc1nc(N2CCCC2)nc(C)c1NC(=O)c1ccco1 | -7.7
20 | CCc1cccc(C)c1NC(=O)c1ccccc1N(C)S(C)(=O)=O | 17.8
21 | Cc1oc(-c2nc(C#N)c(NC(C)(C)C)o2)cc1S(=O)(=O)N1CCCC1 | -0.699
22 | COC(=O)CCCn1ccnc1-c1ccccc1 | -4.65

Row | SMILES | cytotoxicity at 10 µM [%]
23 | CC(=O)Cc1c(C)nn(-c2cncc(C(N)=O)c2)c1C | -17.5
24 | O=C(NCC1CCOCC1)[C@H]1C[C@@H]2CCN(Cc3ccncc3)C[C@@H]2O1 | -14.1
25 | CC(C1CCN(Cc2ccc(OC(F)F)cc2)CC1)N1CCOCC1 (stereo not given) | -2.38
26 | CNC(=O)Cn1c(CO)cnc1SCc1ccccc1Cl | 2.6
27 | CCOc1cc(F)ccc1NC1CCN(CC(F)(F)F)C1=O (stereo not given) | -0.302
28 | Cc1cccc(C(=O)N(C)Cc2cc(Br)cs2)n1 | -5.1
29 | CC(C)N(C(=O)Cn1nc2n(c1=O)CCCCC2)C1CCC1 | -7.62
30 | CSCc1cccc(S(=O)(=O)N2CCCCC2)c1 | 6.61
31 | c1ccc(CCCN2CC(n3cccn3)C2)cc1 | -3.83
32 | CC(CN1CCCC1=O)NC(=O)Nc1ccccc1Cn1cccn1 (stereo not given) | -1.33
33 | C[C@@H]1CN(C(=O)c2ccc(C#N)nc2)CC[C@@]1(O)C1CCOCC1 | -11.5
34 | O=C(CN1CCCC1CCCO)NCc1ccccn1 (stereo not given) | -5.6
35 | CN(C)CC1(O)CCN(C(=O)c2cnc(-c3ccccn3)nc2)C1 (stereo not given) | 4.82
36 | CNC(=O)[C@@H]1C[C@@H](N)CN1C1CCN(c2ccccc2F)CC1 | -53.3
37 | Cc1noc(C)c1CN(Cc1ccccc1)C(C)CN1CCOCC1 (stereo not given) | 7.97
38 | COCCN(CCC#N)Cn1cc(Cl)cn1 | 4.68
39 | COc1ncc(C(F)(F)F)c(C(=O)O)c1Cl | 16.7
40 | Cc1nnc(N2CCOC(C)C2)c(C#N)c1C (stereo not given) | -11.7
41 | CS(=O)(=O)N1CCOC2(CCCN(c3cnccn3)C2)C1 (stereo not given) | -3.23
42 | CCNC(=O)NCCCn1nc2ccccn2c1=O | -18.2
43 | Cc1ccc(-c2nc(CN3CCCC(Cn4cncn4)C3)no2)cc1 (stereo not given) | -4.86
44 | O=C(Cc1csc(-c2ccccn2)n1)NCCCN1CCCCCC1=O | 1.16

Row | SMILES | cytotoxicity at 10 µM [%]
45 | O=C1CC2(CCN(Cc3ccncc3)C2)CN1c1ccc2c(c1)OCO2 (stereo not given) | -74.1
46 | Cn1cc(-c2cnc(-c3ccnn3C)nc2)cc1C(=O)N1CCCC1 | 4.55
47 | COCCN1CCN(Cc2cccnc2)[C@H]2CS(=O)(=O)C[C@H]21 | 6.03
48 | COc1ccc(-c2nc(CC(=O)N(C)CCC#N)cs2)cc1OC | 0.19
49 | O=c1ccc(-n2cccn2)nn1CCNS(=O)(=O)c1ccc(F)c(Cl)c1 | 1.48
50 | NS(=O)(=O)c1ccc(N2CCN(CCCc3cn[nH]c3)CC2)cc1 | -145
51 | CN(C)c1ncc2c(O)nc(C3CCNCC3)cc2n1 | 13.3
52 | Cc1[nH]ncc1CCCNC(=O)N1CCC(C(N)=O)CC1 | -3.62
53 | CSc1ncccc1C(=O)N(C)CCc1scnc1C | 4.23
54 | COc1cccc(C(CO)NC(=O)NC(C)C)c1 (stereo not given) | 10.5
55 | Cc1ccc(C)n1-c1c(C(=O)NCC(C)Cn2cccn2)cnn1C (stereo not given) | 13.8
56 | Cc1occc1C(=O)N1CCCN(Cc2cnn(C(C)C)c2)CC1 | -5.62
57 | COc1ccc(-n2ccc(C(=O)NCCN3CCCCCC3)n2)cc1 | -3.84
58 | Cc1ccc(C2(C(=O)NCCCn3cccn3)CCOCC2)cc1 | 9.73
59 | CC(=O)N1CCCN(c2cc(C3CN(C)CCO3)nc(C)n2)CC1 (stereo not given) | 7.47
60 | CC(C)NC(=O)N1CCC2(CC1)[C@@H]1CN(C(=O)N(C)C)C[C@@H]1C(=O)N2C | 4.32
61 | O=S(=O)(N1CCCCCC1)N1CCCN(CC2CCCO2)CC1 (stereo not given) | 0.863
62 | COCc1cc(CC2(NC3CCCCC3)COC2)no1 | 0.66
63 | O=C(NC1CC1)[C@@H]1CCO[C@@H]2CCN(Cc3ccsc3)C[C@H]21 | 4.4
64 | CCC(=O)N1CCN(c2ccc(C(=O)OC)cc2)CC1C (stereo not given) | -13.5
65 | O=C1CCC2(CCCO2)CCN1Cc1noc(C2CCCC2)n1 (stereo not given) | 4.24
66 | CCN(CC)S(=O)(=O)N1CCCN(CC2CCCO2)CC1 (stereo not given) | 5.69

Row | SMILES | cytotoxicity at 10 µM [%]
67 | O=C(CCc1cncc(F)c1)NS(=O)(=O)c1ccc(F)cc1F | -7.49
68 | CC(C)CS(=O)(=O)CCNc1ncccn1 | -2.43
69 | Cc1cnn(CCNCC(=O)NC(c2ccccc2)c2ccccc2)c1 | -5.73
70 | COc1c(C2CCCN2C(=O)c2ccnn2C)c(C)nn1C (stereo not given) | 2.55
71 | O=C(COCC(=O)N(c1ccccc1)c1ccccc1)N1CCOCC1 | 1.64
72 | COCC(=O)NCc1cc(=O)n2c(n1)CN(CC1CCOC1)CCC2 (stereo not given) | 1.47
73 | Cc1ccc(NC(=O)NCCCc2n[nH]c(N)c2C#N)cc1 | -4.71
74 | Cc1nnc(NC(=O)NC(C)Cn2cccn2)s1 (stereo not given) | 6.62
75 | O=C(c1cscn1)N1CCCC2(CCN2Cc2cccc(F)c2)C1 (stereo not given) | -112
76 | CCN(CC1CCOC1)C(=O)c1ccn(-c2cc(C)ccc2OC)n1 (stereo not given) | 6.16
77 | c1cnnc(N[C@@H]2CC[C@@H]3CN(Cc4ccc5cc[nH]c5c4)C[C@@H]32)c1 | -0.423
78 | CC(C)N1CCC(C(=O)N[C@H](C(=O)O)c2cccc(F)c2F)CC1 | 2.59
79 | CCOC(=O)N1CCC(Nc2cc(CC)nc3c(C)c(C)nn23)CC1 | 11.8
80 | CN(CCCN1CCOCC1)[C@@H]1c2ccccc2C2(CCNCC2)[C@H]1O | -3.12
81 | O=C1[C@@H]2CCN(Cc3ccoc3)C[C@@H]2OCCN1c1cccnc1 | -74.6
82 | Cc1nnc2n1CC(CNCc1nc(-c3cccs3)no1)CC2 (stereo not given) | 10.1
83 | CSc1cc2c(cc1NC(=O)NCC1CCOC1)OCCO2 (stereo not given) | -4.54
84 | CN(Cc1ccccc1O)CC1CCCN(CCc2ccc(Cl)cc2)C1 (stereo not given) | -10.1
85 | CCOc1ccc(C(=O)CCC(=O)N(C)Cc2noc(C)n2)cc1C | -4.34
86 | FC(F)(F)C1CN(c2nc(-c3ccccc3)no2)CCO1 (stereo not given) | -1.52
87 | COc1ccc(CNC(=O)NCc2cc(C)oc2C)cc1 | -6
88 | CN(CC(=O)N1CCCCC1c1nccs1)C1CC1 (stereo not given) | 10.2

Row | SMILES | cytotoxicity at 10 µM [%]
89 | CS(=O)(=O)N1CC2(CCCN(CC3CC3)C2)Cc2ccccc21 (stereo not given) | 2.85
90 | N[C@H]1CN(C(=O)Cc2cc(F)cc(Cl)c2)C[C@@H]1C1CC1 | 0.0152
91 | Cc1cccc(-c2nc(C)nn2CC(=O)NCC(C)C)c1 | -27.9
92 | CC(NC(=O)Cn1cccn1)c1ccc2c(c1)OCCCO2 (stereo not given) | -2.55
93 | O=C(NC1CCCN(c2ccc(OC(F)F)cc2)C1)c1cc[nH]n1 (stereo not given) | 3.65
94 | CCC(C(=O)NCc1noc(Cc2cccs2)n1)n1cccn1 (stereo not given) | -1.91
95 | Cc1nc(CO[C@@H]2CN(Cc3cnn(C)c3)[C@@H]3COC[C@@H]32)cs1 | -7.06
96 | COc1ccc(S(=O)(=O)NCCn2cnc(C)cc2=O)cc1C | 7.69
97 | CCNC(=O)NC(c1ccc(C)cc1)c1cccc(S(C)(=O)=O)c1 (stereo not given) | -5.82
98 | CCc1nc(CN2CCCC(N(C)CCn3cccn3)C2)no1 (stereo not given) | -11.5
99 | Cc1c(C(=O)N2CCCC(O)(CN(C)C)CC2)c2cc(O)ccc2n1C (stereo not given) | -119
100 | CCn1c(CN(C)C)nnc1C1CCN(Cc2cccc(OC)c2)CC1 | -13.6
101 | Cc1cnn(CCNCC(O)c2ccc(S(C)(=O)=O)cc2)c1 (stereo not given) | 1.1
102 | CNC(=O)c1ccc2c(c1)C1(CCN(C(C)C)CC1)C(=O)N2 | 12.6
103 | COC1CCN(C(=O)CC2CCCC2)CC(=O)N(C)c2ccccc21 (stereo not given) | -3.09
104 | CC1=Nc2c(c(=O)[nH]n2C(C)C)C(c2ccc3c(c2)OCCO3)S1 (stereo not given) | -1.01
105 | CC(C)CN1C(=O)CC[C@H]2CN(C(=O)c3ncc[nH]3)CC[C@H]21 | 5.09
106 | CC(C)(C)NC(=O)NC(=O)CNC(C)(C)c1ccc2c(c1)OCCO2 | -8.72
107 | CNc1ncccc1CN1CCC1c1cc(N)nc(C)n1 (stereo not given) | 15.9
108 | CCN1CC[C@@]2(C(=O)N(C)C)CCN(C(=O)Cc3ccccc3)CC[C@@H]12 | 4.65
109 | CC(C)c1cc(NC(=O)CN2CCC(N3CCCCC3)CC2)on1 | -9.68
110 | CNC(=O)C(C)CN(C)C(=O)Nc1ccc(F)c(-n2cccc2)c1 (stereo not given) | -2.07
